Measured values of several laboratories.
Compare with care: the assays were run in different laboratories.
LRRK2 G2019S: Leucine-rich repeat serine/threonine-protein kinase 2 (LRRK2, Homo sapiens, UniProt Q5S007, G2019S)
LRRK2: Leucine-rich repeat serine/threonine-protein kinase 2 (LRRK2, Homo sapiens, UniProt Q5S007)

C#Cc1cc(-c2cc(Nc3nc(N[C@@H](C)c4ccc(F)cn4)ncc3Cl)n[nH]2)ccc1C=O  inhibition (LRRK2 G2019S; enzyme activity, inhibitor; 0.2 µM): 23%
CCCCC(=O)Nc1ccc(-c2ccc3ncn(CCC)c(=O)c3c2)cn1  remaining binding (LRRK2 G2019S; binding, competition with immobilised ligand; 0.5 µM): 100%
Cc1ccc(NC(=O)c2ccnc(C(F)(F)F)c2)cc1-c1cc(OCCO)nc(N2CCOCC2)c1  remaining binding (LRRK2; binding; 1 µM): 100%
C[C@]1(O)CCCN(c2nc(Nc3ccc(S(=O)(=O)N[C@H]4CC[C@H](CN5CCN(c6ccc(C7CCC(=O)NC7=O)cc6F)CC5)CC4)cc3F)ncc2C(F)(F)F)C1 (stereo partly drawn)  remaining binding (LRRK2 G2019S; binding, competition with immobilised ligand; 1 µM): 39%
COc1ccc2[nH]c3c4[nH]c5ccc(OC)cc5c4c4c(c3c2c1)C(=O)NC4=O  remaining binding (LRRK2 G2019S; binding; 1 µM): 2.6%
CNS(=O)(=O)c1ccc(Nc2ncc(C(F)(F)F)c(N3CCC[C@](C)(O)C3)n2)c(C)c1  remaining binding (LRRK2; binding, competition with immobilised ligand; 1 µM): 12%
C1=C/COCc2cc(ccc2OCCN2CCCC2)Nc2nccc(n2)-c2cccc(c2)COC/1  remaining binding (LRRK2; binding; 0.1 µM): 100%
CN1CCN(C(=O)c2ccc(NC(=O)Nc3ccc(N(C)c4ccnc(Nc5ccc(CS(C)(=O)=O)cc5)n4)cc3)cc2)CC1  remaining binding (LRRK2; binding; 1 µM): 74%
C[C@]1(O)CCCN(c2nc(Nc3ccc(S(=O)(=O)N[C@H]4CC[C@H](CN5CCN(c6ccc(C7CCC(=O)NC7=O)cc6F)CC5)CC4)cc3Cl)ncc2C(F)(F)F)C1 (stereo partly drawn)  remaining binding (LRRK2; binding, competition with immobilised ligand; 1 µM): 21%
C[C@H]1CC[C@H](n2c3cnccc3c3cnc(Nc4ccc5c(n4)CCN(C(=O)CO)C5)nc32)CC1  remaining signal (LRRK2; cell-free assay; 1 µM): 28%
Cc1cc(S(=O)(=O)N[C@H]2CC[C@H](CN3CCN(c4ccc(C5CCC(=O)NC5=O)cc4F)CC3)CC2)ccc1Nc1ncc(C(F)(F)F)c(N2CCC[C@](C)(O)C2)n1 (stereo partly drawn)  remaining binding (LRRK2; binding, competition with immobilised ligand; 1 µM): 6.6%
C=CC(=O)N1CCC([C@@H]2CCNc3c(C(N)=O)c(-c4ccc(Oc5ccccc5)cc4)nn32)CC1  inhibition (LRRK2 G2019S; enzyme activity, inhibitor; 1 µM): 0%
